Measured values taken from article PMC9033243 (RSC Advances, 2021).

Experiments:
E. coli (25922) = experiment: Antimicrobial susceptibility test; assay type: cell-based; details: Escherichia coli, 18 h, read-out: MIC E. coli (25922)
Method in brief: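 Exponential-phase cells diluted to about 5 × 10^5 cfu mL−1, in CA-MHB for S. aureus ATCC 29213 and MHB for E. coli ATCC 25922. Test compound serially diluted in DMSO from a DMSO stock; final DMSO 1% (v/v), with 1% DMSO controls. After 37 °C for 18 h, OD600 is read and % inhibition taken against controls. MIC is the lowest concentration giving ≥90% inhibition. Three independent assays.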

E. coli PBP 1b = target: T1, E. coli PBP 1b (Escherichia coli, UniProt P02919); experiment: Lipid II-based in vitro transglycosylation assay; assay type: biochemical; details: read-out: Inhibition of PBP 1b activity at 50 μM
T1 sequence (P02919 1-844): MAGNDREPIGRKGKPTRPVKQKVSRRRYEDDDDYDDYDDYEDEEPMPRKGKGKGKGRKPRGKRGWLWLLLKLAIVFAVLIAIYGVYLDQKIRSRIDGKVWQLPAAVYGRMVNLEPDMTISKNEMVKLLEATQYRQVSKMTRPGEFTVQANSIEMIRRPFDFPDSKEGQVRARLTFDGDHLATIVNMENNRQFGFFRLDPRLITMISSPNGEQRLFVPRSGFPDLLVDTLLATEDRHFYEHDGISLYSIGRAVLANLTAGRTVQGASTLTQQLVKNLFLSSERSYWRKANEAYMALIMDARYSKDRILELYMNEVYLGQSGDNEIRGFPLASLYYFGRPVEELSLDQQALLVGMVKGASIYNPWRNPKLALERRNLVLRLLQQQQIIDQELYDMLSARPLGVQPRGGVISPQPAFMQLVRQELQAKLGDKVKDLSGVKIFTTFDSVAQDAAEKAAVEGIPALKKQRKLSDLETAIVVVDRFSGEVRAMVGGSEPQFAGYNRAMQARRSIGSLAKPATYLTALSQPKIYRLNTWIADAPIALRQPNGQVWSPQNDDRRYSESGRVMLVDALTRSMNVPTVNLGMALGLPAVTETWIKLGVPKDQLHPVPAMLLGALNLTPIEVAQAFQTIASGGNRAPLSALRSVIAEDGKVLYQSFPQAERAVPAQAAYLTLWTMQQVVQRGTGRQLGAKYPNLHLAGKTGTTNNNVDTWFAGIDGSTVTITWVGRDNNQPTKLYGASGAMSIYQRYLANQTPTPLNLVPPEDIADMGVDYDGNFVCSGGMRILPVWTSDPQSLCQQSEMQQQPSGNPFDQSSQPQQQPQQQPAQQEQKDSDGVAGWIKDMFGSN
Method in brief: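 E. coli PBP 1b (13.2 nM) is preincubated with test compound for 5 min at 30 °C. Buffer: 50 mM HEPES pH 7.5, 200 mM NaCl, 10 mM CaCl2, 0.08% decyl PEG, 10% DMSO, 15% methanol, 2 U μL−1 muramidase. Dansyl-lipid II (5 μM) is added for 5 min at 30 °C. Moenomycin A (1 μM, 10 min) quenches […]. Read by anion-exchange HPLC, in duplicate. IC50 from Hill fit; Ki via IC50 = Ki(1 + [s]/Km), Km = 1.8 μM.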

MIC (E. coli (25922)): > 96 µg/mL
inhibition at 50 µM (E. coli PBP 1b): 100%
Compound: C=C(C/C=C(\C)CCC=C(C)C)CCC(C)(C)/C=C/CC/C(C)=C\CO[C@H](COP(=O)(O)O[C@H]1O[C@H](C(N)=O)[C@@](C)(O)[C@H](OC(N)=O)[C@H]1O[C@@H]1O[C@H](CO[C@@H]2O[C@H](CO)[C@@H](O)[C@H](O)[C@H]2O)[C@@H](O[C@@H]2O[C@H](C)[C@@H](O[C@@H]3O[C@H](C(=O)NC4=C(O)CCC4=O)[C@H](O)[C@H](O)[C@H]3O)[C@H](O)[C@H]2NC(C)=O)[C@H](O)[C@H]1NC(C)=O)C(=O)O [Moenomycin A]
